Laboratory results as given in ChEMBL document CHEMBL1149285, “Identification of novel parasitic cysteine protease inhibitors using virtual screening. 1. The ChemBridge database” (J Med Chem, 2004).
pEC50, pIC50: −log10 of the molar value. Active and inactive are the calls of the source. The rule behind the calls is not given here.

Tests used:
Plasmodium falciparum [1] = experiment: Antiplasmodial activity against chloroquine-sensitive Plasmodium falciparum D6 after 48 hrs as LDH reporter activity; type: functional, organism-based; conditions: D6, 48 h
Summary of the method: (§1)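 Asynchronous P. falciparum cultures (2% hematocrit, 2% parasitemia) were exposed to compound dilutions prepared in DMSO. They were incubated 48 h at 37 °C in a humidified chamber under 90% N2, 5% CO2, 5% O2. Growth was read as parasite lactate dehydrogenase activity using Malstat reagent. Medium-only and erythrocyte-only wells were included, with chloroquine and artemisinin as positive and DMSO as negative controls.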

Falcipain 2 = biological target: T1, Falcipain 2 (Plasmodium falciparum, UniProt Q9N6S8); experiment: Inhibition of Plasmodium falciparum recombinant falcipain-2
T1 sequence (Q9N6S8 whole entry): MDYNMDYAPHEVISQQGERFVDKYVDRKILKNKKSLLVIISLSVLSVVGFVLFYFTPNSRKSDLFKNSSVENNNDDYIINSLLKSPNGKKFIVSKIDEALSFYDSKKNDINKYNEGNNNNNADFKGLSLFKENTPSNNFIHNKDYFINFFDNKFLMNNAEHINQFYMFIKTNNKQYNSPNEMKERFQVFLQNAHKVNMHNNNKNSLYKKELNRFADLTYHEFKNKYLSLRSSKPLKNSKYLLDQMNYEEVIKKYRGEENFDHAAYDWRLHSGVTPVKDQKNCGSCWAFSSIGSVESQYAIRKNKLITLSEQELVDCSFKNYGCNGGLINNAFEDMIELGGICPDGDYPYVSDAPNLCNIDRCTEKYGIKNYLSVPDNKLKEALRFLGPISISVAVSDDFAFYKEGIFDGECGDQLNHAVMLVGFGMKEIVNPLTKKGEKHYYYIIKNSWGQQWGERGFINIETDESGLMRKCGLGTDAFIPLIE
Summary of the method: (§2)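 Equal amounts of recombinant enzyme preincubated 30 min at room temperature with serial inhibitor dilutions from DMSO stocks (DMSO at most 1% in assay) in 100 mM sodium acetate pH 5.5, 10 mM dithiothreitol. Z-Leu-Arg-AMC then added to 25 μM final; fluorescence followed 15 min at room temperature. IC50 taken from percent activity versus concentration plots.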

Cysteine protease = biological target: T2, Cysteine protease (Leishmania donovani, UniProt Q95WR6); experiment: Inhibition of Leishmania donovani cysteine protease
T2 sequence (Q95WR6 whole entry): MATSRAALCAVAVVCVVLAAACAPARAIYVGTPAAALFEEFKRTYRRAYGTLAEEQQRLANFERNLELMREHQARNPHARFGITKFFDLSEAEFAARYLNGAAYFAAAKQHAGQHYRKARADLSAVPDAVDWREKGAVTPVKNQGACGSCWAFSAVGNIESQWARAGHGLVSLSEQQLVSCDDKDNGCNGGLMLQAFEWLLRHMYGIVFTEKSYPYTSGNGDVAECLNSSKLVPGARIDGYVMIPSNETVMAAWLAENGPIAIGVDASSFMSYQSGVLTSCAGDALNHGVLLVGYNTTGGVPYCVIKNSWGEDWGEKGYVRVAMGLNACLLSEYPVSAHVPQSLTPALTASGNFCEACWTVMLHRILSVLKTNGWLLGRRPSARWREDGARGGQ

Plasmodium falciparum [2] = experiment: Antiplasmodial activity against chloroquine-resistant Plasmodium falciparum W2 as LDH activity after 48 hrs; type: functional, organism-based; conditions: W2, 48 h; summary of the method: as §1
[3] = biological target: T3, Cysteine protease falcipain-3 (Plasmodium falciparum, UniProt Q9NBA7); experiment: Inhibition of Plasmodium falciparum recombinant falcipain-3; summary of the method: as §2
T3 sequence (Q9NBA7 whole entry): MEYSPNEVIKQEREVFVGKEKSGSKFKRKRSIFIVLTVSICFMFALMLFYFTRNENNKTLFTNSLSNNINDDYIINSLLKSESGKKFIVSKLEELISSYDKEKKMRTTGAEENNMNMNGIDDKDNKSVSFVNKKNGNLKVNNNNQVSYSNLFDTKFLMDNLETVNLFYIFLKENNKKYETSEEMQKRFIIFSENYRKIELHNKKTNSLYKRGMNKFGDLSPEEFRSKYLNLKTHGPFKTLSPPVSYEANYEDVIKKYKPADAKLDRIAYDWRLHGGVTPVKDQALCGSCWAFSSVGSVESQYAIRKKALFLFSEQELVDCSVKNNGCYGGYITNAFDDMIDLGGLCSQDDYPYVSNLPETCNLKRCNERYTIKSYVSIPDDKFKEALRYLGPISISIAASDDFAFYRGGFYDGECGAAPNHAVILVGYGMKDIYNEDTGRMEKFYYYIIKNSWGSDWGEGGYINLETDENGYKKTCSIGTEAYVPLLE

Vero [4] = experiment: Cytotoxicity against Vero cells at 23.8 ug/mL by Neutral red assay; type: cell-based; conditions: chlorocebus sabaeus
Summary of the method: (§3)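 VERO monkey kidney […] exposed to compounds alongside the antiparasitic assays, viability by Neutral Red uptake; highest concentration tested 23.8 μg/mL; IC50 computed from growth inhibition curve.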

Leishmania donovani = experiment: Antileishmanial activity against Leishmania donovani promastigotes after 72 hrs by Alamar blue assay; type: functional, organism-based
Summary of the method: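 L. donovani promastigote culture at 2 × 10⁶ cells/mL given diluted compounds, incubated 72 h at 26 °C; growth read by Alamar blue. Pentamidine and amphotericin B as reference agents; IC50 computed from growth inhibition curve.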

Vero [5] = experiment: Cytotoxicity against Vero cells by Neutral red assay; type: cell-based; conditions: chlorocebus sabaeus; summary of the method: as §3

Work on O=C(Cn1nnc(-c2ccccc2)n1)N/N=C1\C(=O)Nc2ccccc21 yielded a pEC50 (Plasmodium falciparum [1]) of 4.16, a pIC50 (Falcipain 2) of 4.56 and a pIC50 (Cysteine protease) of 3.89. For the same compound, the pEC50 (Plasmodium falciparum [2]) was 4.36, the pIC50 [3] was < 4.30 and the Activity (Vero [4]) was “Non-toxic”. The Activity (Leishmania donovani) was “inactive”.

For Oc1cccc(/C=N\c2cccc3c(/N=C/c4cccc(O)c4O)cccc23)c1O, the pEC50 (Plasmodium falciparum [1]) was 5.16, the pIC50 (Falcipain 2) was 5.34 and the pIC50 (Vero [5]) was 4.54. It also gave a pIC50 (Cysteine protease) of 3.95, a pEC50 (Plasmodium falciparum [2]) of 5.18 and a pIC50 [3] of 5.24. For the same compound, the pIC50 (Leishmania donovani) was 5.06.
